Screen size: about 190,000 compounds; fewer than 10 were called active.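 The calls were made as follows: active = over 50% inhibition of intestinal alkaline phosphatase at 20 µM in the single-dose screen; inactive = the rest.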 These entries were drawn from the full list.
System: alkaline phosphatase, intestinal [Bos taurus]
Test: IAP enzyme activity blockers – biochemical, bovine IAP, CDP-star luminescence, selectivity assay for TNAP inhibitor project, primary screen (AID 1019)
Conditions: purified bovine IAP, 30 min, at 20 µM, active compounds read high
How it was run: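 Assay system: bovine IAP enzyme; medium: DEA buffer 100 mM, pH 9.8, with MgCl2 1.0 mM, ZnCl2 0.02 mM; doses: 20 µM single dose; incubation: enzyme reaction for 30 min at room temperature; detection: CDP-star luminescence signal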

inhibition, inactive:
Cn1cccc1C(C#N)c1ccccc1C#N (stereo not given) -10.8%
Cc1ccc(NC(=S)N(Cc2ccco2)C(C)c2cccs2)cc1 (stereo not given) 34.5%
NC1=C([N+](=O)[O-])C(c2ccccc2)C2=C(CCCC2=O)O1 (stereo not given) 3.7%
COc1ccccc1Oc1ccc(N/C=C2/CCCC2=O)cc1 20.1%
CC(=O)Nc1nc(N(C)C)nc(N(C)C)n1 4.4%
CC(=O)c1ccc(N=C2SCCCN2C(=O)C2CCCCC2)cc1 24.2%
COc1ccccc1N1CCN(CC(=O)NCCc2ccc(S(N)(=O)=O)cc2)CC1 -0.9%
Oc1ccc(/C=N/Nc2ccc(C(F)(F)F)cn2)cc1O -26.9%
COc1ccc(OC)c(C2C3=C(N=c4s/c(=C\c5cccc(O)c5)c(=O)n42)c2ccccc2CC3)c1 (stereo not given) 0.5%
COc1ccc(NC(=O)C(C)SCc2ccccc2)cc1 (stereo not given) -24.1%
CN(c1ccccc1)S(=O)(=O)c1ccc(Cl)c(C(=O)OCC(=O)N2CCOCC2)c1 0.4%
CC(NCc1nc2ccccc2n1C)C12CC3CC(CC(C3)C1)C2 (stereo not given) 1%
CCN(CC)S(=O)(=O)c1cc([N+](=O)[O-])ccc1N=Nc1c(O)n(C)c2ccccc12 -5.1%
Cc1cccc(CN2CCN(Cc3cnn(-c4ccccc4F)c3)CC2CCO)n1 (stereo not given) -15.4%
O=[N+]([O-])c1ccccc1N/N=C1\CCc2ccccc21 14.9%
CCc1ccc(C(=O)OCC(=O)Nc2cccc(S(=O)(=O)NC3=NCCCCC3)c2)cc1 7.2%
O=C(COC(=O)c1cc(-c2cccs2)nn1-c1ccccc1)Nc1cc([N+](=O)[O-])ccc1Cl -4.8%
Cc1ccc(C2=NN(C(=O)COc3ncnc4ccccc34)C(c3ccco3)C2)cc1 (stereo not given) -8.2%
COC(=O)c1cc(NC(=O)c2cccnc2)ccc1N1CCOCC1 0.2%
COc1ccc(S(=O)(=O)NC(C)C)cc1C(=O)NC1CCCCC1 7.7%
COc1ccccc1NC(=O)C[n+]1ccccc1 5.8%
Cc1cc(/C=C2/SC(=O)N(CC(=O)N3CCCC3)C2=O)ccc1N1CCOCC1 2.3%
COc1ccc(CCNC(=O)Cn2c(=O)n(CC3CCCO3)c(=O)c3ccccc32)cc1OC (stereo not given) -3.9%
N#C/C(=C\C1=C(N2CCOCC2)C(=C\c2ccccc2)/CC1)C(=O)Nc1ccccc1F 5.9%
CC1CN/C(=C\C(=O)c2ccc(Br)cc2)C(=O)N1 (stereo not given) 12.9%
COc1ccc(/C=C(\C#N)C(=O)ONC2=NCCCCC2)cc1 -2%
Cc1ncoc1C(=O)N1CCCC(C(=O)c2ccc3c4c(cccc24)CC3)C1 (stereo not given) 8.3%
COC(=O)c1nc(NC(=O)c2ccc(F)cc2)n[nH]1 8.8%
CC1(C)CC(=O)c2cnc3nc4ccccc4n3c2C1 7.1%
CCOc1c(CNCc2ccc(C(=O)O)cc2)cccc1OC -5.7%
Cc1cc(C(C)(C)C)cc(S(=O)(=O)Nc2ccc(C(=O)O)cc2)c1C -15.7%
Cc1c(NC(=O)CSc2nnnn2-c2ccc(C(=O)O)cc2)c(=O)n(-c2ccccc2)n1C 6%
CC(C)(C)c1cnnn1-c1ccc([N+](=O)[O-])cc1 3.1%
CCCCCCCCCOC1OC(CO)C(O)C(O)C1NC(C)=O (stereo not given) -0.5%
COc1ccc(CCNC(=O)CN(c2ccccc2)S(C)(=O)=O)cc1 -4%
CCCc1nc2c([nH]1)C(c1cccnc1)C(C#N)=C(N)O2 (stereo not given) 8.5%
CC(OC(=O)CCc1nc(=O)c2ccccc2n1C)C(=O)NCc1ccc2c(c1)OCO2 (stereo not given) -9.4%
O=c1[nH]c(=S)[nH]c2[nH]c(=S)[nH]c12 18.7%
CC(C)N(Cc1nc(-c2ccc3c(c2)OCO3)no1)CC1CCC(=O)N1 (stereo not given) 2.1%
O=C(NC1CC1)c1ccc(-c2ccccc2)cc1 -4.4%
O=C(O)CSCC(=O)Nc1ccc(C(F)(F)F)cc1 3.8%
COc1cc(OC)cc(C(=O)NCC(=O)OCc2csc(-c3ccccc3)n2)c1 1.4%
CNc1nccc(-c2ccc(Cl)cc2)c1C#N -1.9%
O=C(c1ccc(C(F)(F)F)cc1)C1CCCN(C(=O)c2csnn2)C1 (stereo not given) 9.5%
CN1C(=O)/C(=C/c2ccco2)SC1=Nc1cccc(C(=O)O)c1 -5.3%
COC(=O)CCC(=O)N1CCCC(CO)(Cc2ccccc2)C1 (stereo not given) 6.2%
CCN(CC)CCN(C(=O)c1cccc([N+](=O)[O-])c1)c1nc2ccc(OC)cc2s1 4.9%
O=C(Nc1ccc([N+](=O)[O-])cc1)C1(c2ccccc2)CCOCC1 9.9%
Cc1noc(C)c1COc1cccc(C(=O)Nc2cccnc2)c1 -7.5%
CC(C)CCNC(=O)c1cccnc1Sc1ccccc1 -6.1%
Brc1ccc(C2CC(c3ccccc3)=Nc3ccccc3N2)cc1 (stereo not given) 7.5%
Cc1ccc(C)c(Cn2nnc3c(=O)[nH]c(C(=O)Nc4ccc(F)cc4)nc32)c1 2.7%
COc1ccccc1CN(C)C(=O)C1(c2ccc(Cl)cc2)CC1 11.2%
COCCNC(=S)Nc1cc(S(=O)(=O)N2CCOCC2)ccc1N1CCCCC1 -0.2%
COc1ccc(S(=O)(=O)N2CCN(C(=O)c3cc(C)oc3C)CC2)cc1 4.3%
Cc1ccc(NC(=O)c2oc3ccccc3c2C)c([N+](=O)[O-])c1 21.2%
Clc1ccc(-c2cc(C3CCNCC3)[nH]n2)c(Cl)c1 1%
COc1cccc(NC(=O)C(Sc2nnnn2C)c2ccccc2)c1 (stereo not given) -2.3%
CCC1SC(CC)C(=O)N(CC(=O)NC2CCCCC2)C1=O (stereo not given) 11.7%
O=C(CCc1[nH]c2ccccc2c1Sc1ccccc1)N(CCO)CCO 14.8%
Cc1ccc(S(=O)(=O)N(Cc2ccc(Cl)cc2)c2ccccc2C(=O)NCc2cccnc2)cc1 15.3%
O=C(C/C(=N\NC(=O)c1ccccc1Br)C(F)(F)F)c1cccs1 5.9%
Cc1ccc(C(=O)N2CCN(S(=O)(=O)N3CCOCC3)CC2)cc1 9%
CCc1cccc(C)c1NC(=O)COC(=O)Cc1ccsc1 -0.9%
O=C(CSc1nncs1)NC1CCCc2ccccc21 (stereo not given) -2.1%
Cc1ccc2nc(C)cc(N/N=C/c3ccc(F)cc3)c2c1 0.2%
O=C(COC(=O)Cn1cnc2ccccc2c1=O)NCC12CC3CC(CC(C3)C1)C2 12.5%
O=C1CCC(CCC(=O)N2CCCC(C(=O)c3ccc(Cl)cc3)C2)=NN1 (stereo not given) -3%
CCC(C)CN1CCC(CO)(Cc2ccccc2Cl)CC1 (stereo not given) -18.6%
COc1ccc(N2C(=O)C(Cc3ccccc3)NC2=S)cc1 (stereo not given) -2.9%
COc1ccc(-n2cnnc2SCC(=O)Nc2cccc([N+](=O)[O-])c2)cc1 8.1%
Cc1nc2scc(-c3cccs3)c2c(=O)n1N -37.2%
CCN(CC(=O)Nc1ccc(Cl)c(S(=O)(=O)N(C)C)c1)Cc1nc2ccccc2c(=O)[nH]1 -108%
COc1cc(C(=O)Nc2cc(C(F)(F)F)ccc2-n2cncn2)cc(OC)c1OC -1.7%
NS(=O)(=O)c1ccc(CCNC(=O)c2ccc(Cl)cc2[N+](=O)[O-])cc1 -14.5%
Cc1nc2ccccn2c1C(=O)NN=C1CCN(C)CC1 -6.8%
CC(=O)NNC1=Nc2ccccc2N(C)C(C)C1 (stereo not given) 26.5%
Clc1ccc(N/N=C/c2cccs2)nn1 -1.4%
Cc1cccc(CSc2ccc(-c3cccs3)nn2)c1 14.5%
COC(=O)c1c(NC(=O)c2c(Cl)cnn2C)sc(C)c1C 0.9%
O=C(NCc1cccs1)c1cc(-c2ccccn2)nc2ccc(Br)cc12 -9.8%
CC1CCN(C(=O)c2ccc(S(=O)(=O)Cc3cc(F)ccc3F)c([N+](=O)[O-])c2)CC1 18.6%
COc1ccc(CCN=C2SCC(=O)N2Cc2ccccc2)cc1OC 3.1%
COc1ccc(C(=O)NNC(=O)c2cc(C)[nH]n2)cc1 -38.6%
CCN(CC)CCN(C(=O)c1ccc(N2C(=O)CCC2=O)cc1)c1nc2cc3c(cc2s1)OCO3 -11.6%
CC(=O)Nc1ccc(C(=O)OCC(=O)Nc2ccc([N+](=O)[O-])cc2C(F)(F)F)cc1 34.7%
Cn1cc(CN2CCCCC2c2ccccn2)c(-c2ccc3c(c2)OCCO3)n1 (stereo not given) 6.3%
COc1ccc(C(=O)Nc2ccc(N3CCC(C)CC3)cc2)cc1Br -10.7%
O=C(CSc1ccccc1)Nc1cc(Cl)ccc1Oc1ccccc1 6.2%
N/C(Cc1ccc([N+](=O)[O-])cc1)=N\OC(=O)C1CCCCC1 -0.5%
CCCCS(=O)c1snnc1C (stereo not given) -11.4%
C[C@@H]1NC(=O)c2cc([N+](=O)[O-])cc(F)c2NCCC[C@@H](C(N)=O)NC(=O)[C@H](CC(N)=O)NC1=O 38.7%
CCN(CC)C(=O)Oc1ccc(OC(=O)N(CC)CC)cc1 -10.3%
CC(=O)NCC(=O)N(Cc1ccco1)C1(C(=O)NC2CCCC2)CCCCC1 3.8%
CCOC(=O)c1c(CN(C)C)n(-c2ccccc2)c2cc(Br)c(O)cc12 -6.7%

Source: PubChem BioAssay AID1019 (Sanford-Burnham Center for Chemical Genomics, 2008)
